Laboratory results as given in ChEMBL document CHEMBL2062375, “Discovery of an orally efficacious inhibitor of anaplastic lymphoma kinase” (J Med Chem, 2012).

What was measured:
[1] = AUC (0 to 12 hrs) in rat 55 mg/kg, po; format: ADME, organism-based; parameters: time < 12 hr, dose 55 mg/kg, route oral; details: plasma
Method in brief: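 Rat oral dose escalation at 10, 30, 55 and 100 mg/kg. Gavage at 5 mL/kg in 40% HPβCD after an overnight fast. Serial tail-vein blood was drawn into heparinized tubes. Plasma was protein-precipitated with acetonitrile and assayed by LC-MS/MS. Cmax and AUC0–12 were derived noncompartmentally; n = 2 at 10 mg/kg.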

[2] = Plasma clearance in CD-1 mouse at 1 mg/kg, iv; format: ADME, organism-based; parameters: dose 1 mg/kg, route intravenous
Method in brief: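 Mouse IV PK: lateral tail vein dosing, 100 μL in 3% DMSO/30% Solutol/67% PBS; trunk blood from three mice per time point over 6 h. Plasma precipitated with acetonitrile, drug quantified by LCMS/MS against internal standard; noncompartmental analysis.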

[3] = AUC in CD-1 mouse at 1 mg/kg, iv; format: ADME, organism-based; parameters: dose 1 mg/kg, route intravenous; details: plasma
Method in brief: (§1)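 Mouse PK. IV via the lateral tail vein in 3% DMSO/30% Solutol/67% PBS, or oral gavage in 100% PEG400, 100 μL dose volume, after an overnight fast. Trunk blood was taken from three mice per time point over 6 h. Plasma was acetonitrile-precipitated and analysed by LC-MS/MS. Parameters were derived noncompartmentally.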

[4] = Half life in cynomolgus monkey at 10 mg/kg, po; format: ADME, organism-based, Macaca fascicularis; parameters: dose 10 mg/kg, route oral; details: in vivo
Method in brief: (§2)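 Dog and monkey PK. IV 0.5 mL/kg in 40% HPβCD via the saphenous vein. Oral dosing was 1 mL/kg by gavage in dogs and 2 mL/kg by nasogastric tube in monkeys, after an overnight fast. Serial femoral-vein blood was taken into heparin over 24 h. Plasma was acetonitrile-precipitated and analysed by LC-MS/MS. Parameters were noncompartmental, n = 3, mean ± SEM.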

[5] = Plasma clearance in Sprague-Dawley rat at 1 mg/kg, iv; format: ADME, organism-based; parameters: dose 1 mg/kg, route intravenous
Method in brief: (§3)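 IV PK: rats via lateral tail vein (1 mL/kg; 3% DMSO/30% Solutol/67% PBS), serial tail-vein blood over 6 h. Dogs and monkeys via saphenous vein (0.5 mL/kg in 40% HPβCD), femoral-vein blood over 24 h. Acetonitrile protein precipitation, LCMS/MS; noncompartmental parameters from individual animals, n = 3, mean ± SEM.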

[6] = Drug level in SCID mouse tumor xenografted with human KARPAS299 cells expressing NPM-ALK at 30 mg/kg, po after 6 hrs by LC-MS/MS analysis; format: ADME, organism-based, Neoplasm, KARPAS-299; parameters: dose 30 mg/kg, route oral; details: read-out: Drug uptake
[7] = Cmax in Sprague-Dawley rat at 10 mg/kg, po; format: ADME, organism-based; parameters: dose 10 mg/kg, route oral; details: in vivo
Method in brief: (§4)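 Rat PK. IV via the lateral tail vein, 1 mL/kg in 3% DMSO/30% Solutol/67% PBS, or oral gavage at 5 mL/kg in 40% HPβCD, after an overnight fast. Serial tail-vein blood was taken into heparin over 6 h. Plasma was acetonitrile-precipitated and analysed by LC-MS/MS. Parameters were noncompartmental, n = 3, mean ± SEM.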

[8] = Half life in CD-1 mouse at 10 mg/kg, po; format: ADME, organism-based; parameters: dose 10 mg/kg, route oral; details: in vivo; method in brief: as §1
[9] = biological target: Mitogen-activated protein kinase 8 (Homo sapiens, UniProt P45983); assay: Inhibition of human JNK1alpha1
Method in brief: (§5)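 Millipore KinaseProfiler activity assays on a 259-kinase panel; kinases inhibited by ≥90% at 1 μM then taken to full IC50 determination.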

[10] = biological target: Serine/threonine-protein kinase Chk2 (Homo sapiens, UniProt O96017); details: 1 uM
[11] = biological target: T1, Protein-tyrosine kinase 6 (Homo sapiens, UniProt Q13882); details: 1 uM
Target sequence in this assay (Q13882 whole entry, looked up): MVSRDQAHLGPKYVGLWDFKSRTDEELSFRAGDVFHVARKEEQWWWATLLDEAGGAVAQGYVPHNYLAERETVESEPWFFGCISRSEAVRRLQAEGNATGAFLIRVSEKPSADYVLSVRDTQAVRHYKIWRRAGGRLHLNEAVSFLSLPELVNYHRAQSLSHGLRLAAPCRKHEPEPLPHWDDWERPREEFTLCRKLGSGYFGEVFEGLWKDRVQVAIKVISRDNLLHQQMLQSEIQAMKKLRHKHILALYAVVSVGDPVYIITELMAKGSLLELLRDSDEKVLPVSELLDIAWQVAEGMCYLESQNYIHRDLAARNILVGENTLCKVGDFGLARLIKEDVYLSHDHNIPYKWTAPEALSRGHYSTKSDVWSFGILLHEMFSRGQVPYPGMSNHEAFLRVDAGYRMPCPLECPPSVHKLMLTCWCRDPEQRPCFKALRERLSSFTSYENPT

[12] = AUC in cynomolgus monkey at 1 mg/kg, iv; format: ADME, organism-based, Macaca fascicularis; parameters: dose 1 mg/kg, route intravenous; details: plasma; method in brief: as §2
[13] = Half life in Beagle dog at 10 mg/kg, po; format: ADME, organism-based, Canis lupus familiaris; parameters: dose 10 mg/kg, route oral; details: in vivo; method in brief: as §2
[14] = Tmax in CD-1 mouse at 10 mg/kg, po; format: ADME, organism-based; parameters: dose 10 mg/kg, route oral; details: in vivo
Method in brief: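 Mouse oral PK: overnight fast, gavage of 100 μL in 100% PEG400; trunk blood from three mice per time point over 6 h; plasma acetonitrile-precipitated and analysed by LCMS/MS, noncompartmental parameters.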

Mus musculus = assay: Inhibition of NPM-ALK phosphorylation in human KARPAS299 cells xenografted in SCID mouse tumor at 30 mg/kg, po qd after 12 hrs by immunoblotting; format: functional; details: KARPAS-299, 12 h
Method in brief: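 SCID mice bearing sc Karpas-299 xenografts received a single 30 mg/kg oral dose. Phospho- and total NPM-ALK in tumour samples were detected by immunoblotting, and relative NPM-ALK phosphorylation was calculated.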

[15] = Drug level in SCID mouse tumor xenografted with human KARPAS299 cells expressing NPM-ALK at 30 mg/kg, po after 12 hrs by LC-MS/MS analysis; format: ADME, organism-based, Neoplasm, KARPAS-299; parameters: dose 30 mg/kg, route oral; details: read-out: Drug uptake
KARPAS-299 = assay: Antitumor activity against human KARPAS299 cells expressing NPM-ALK xenografted in SCID mouse assessed as tumor regression administered as po bid for 12 days; format: functional, organism-based
Method in brief: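 Female SCID/beige mice, 6–8 weeks old, implanted sc in the left flank with exponentially growing Karpas-299 cells. At about 600 mm³ tumours, mice were randomized (8–10/group) and given PEG400 vehicle or compound orally b.i.d., 100 μL, for 12 days. Tumour volume (0.5236LW(L+W)/2) and body weight were recorded every 2–3 days; Mann–Whitney test. Plasma and tumour levels were measured by LC-MS/MS 2 h after the final dose, mean ± SEM.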

[16] = Oral bioavailability in Sprague-Dawley rat at 10 mg/kg; format: ADME, organism-based; details: in vivo
Method in brief: (§6)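 PK: overnight-fasted animals. Rat oral gavage 5 mL/kg in 40% HPβCD, serial tail-vein blood over 6 h. Dog oral gavage 1 mL/kg, monkey nasogastric 2 mL/kg, femoral-vein blood over 24 h. Plasma protein-precipitated with acetonitrile, LCMS/MS with internal standard; noncompartmental analysis, individual animals n = 3, mean ± SEM.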

[17] = Plasma clearance in cynomolgus monkey at 1 mg/kg, iv; format: ADME, organism-based, Macaca fascicularis; parameters: dose 1 mg/kg, route intravenous; method in brief: as §3
Focal adhesion kinase 1 = Focal adhesion kinase 1 (Homo sapiens, UniProt Q05397); details: 1 uM
[18] = Oral bioavailability in cynomolgus monkey at 10 mg/kg; format: ADME, organism-based, Macaca fascicularis; details: in vivo; method in brief: as §6
[19] = biological target: Ribosomal protein S6 kinase alpha-2 (Homo sapiens, UniProt Q15349); assay: Inhibition of human Rsk3; method in brief: as §5
[20] = biological target: Ribosomal protein S6 kinase alpha-1 (Homo sapiens, UniProt Q15418); details: 1 uM
[21] = biological target: T1, Protein-tyrosine kinase 6; assay: Inhibition of human BRK
Target sequence in this assay (Q13882 whole entry): as the sequence (Q13882 whole entry, looked up) above

[22] = biological target: Mitogen-activated protein kinase kinase kinase kinase 2 (Homo sapiens, UniProt Q12851); assay: Inhibition of human GCK; method in brief: as §5
[23] = biological target: Tyrosine-protein kinase Fer (Homo sapiens, UniProt P16591); assay: Inhibition of human Fer
[24] = Tmax in Beagle dog at 10 mg/kg, po; format: ADME, organism-based, Canis lupus familiaris; parameters: dose 10 mg/kg, route oral; details: in vivo; method in brief: as §6
[25] = Cmax in SCID mouse at 10 mg/kg, po; format: ADME, organism-based; parameters: dose 10 mg/kg, route oral; details: in vivo; method in brief: as §1
[26] = AUC in CD-1 mouse at 10 mg/kg, po; format: ADME, organism-based; parameters: dose 10 mg/kg, route oral; details: plasma; method in brief: as §1
[27] = Half life in Sprague-Dawley rat at 10 mg/kg, po; format: ADME, organism-based; parameters: dose 10 mg/kg, route oral; details: in vivo; method in brief: as §4
[28] = biological target: Ribosomal protein S6 kinase alpha-3 (Homo sapiens, UniProt P51812); assay: Inhibition of human Rsk2; method in brief: as §5
[29] = AUC in SCID mouse at 1 mg/kg, iv; format: ADME, organism-based; parameters: dose 1 mg/kg, route intravenous; details: plasma; method in brief: as §1

Chain of Tyrosine-protein kinase Fer (P16591 whole entry): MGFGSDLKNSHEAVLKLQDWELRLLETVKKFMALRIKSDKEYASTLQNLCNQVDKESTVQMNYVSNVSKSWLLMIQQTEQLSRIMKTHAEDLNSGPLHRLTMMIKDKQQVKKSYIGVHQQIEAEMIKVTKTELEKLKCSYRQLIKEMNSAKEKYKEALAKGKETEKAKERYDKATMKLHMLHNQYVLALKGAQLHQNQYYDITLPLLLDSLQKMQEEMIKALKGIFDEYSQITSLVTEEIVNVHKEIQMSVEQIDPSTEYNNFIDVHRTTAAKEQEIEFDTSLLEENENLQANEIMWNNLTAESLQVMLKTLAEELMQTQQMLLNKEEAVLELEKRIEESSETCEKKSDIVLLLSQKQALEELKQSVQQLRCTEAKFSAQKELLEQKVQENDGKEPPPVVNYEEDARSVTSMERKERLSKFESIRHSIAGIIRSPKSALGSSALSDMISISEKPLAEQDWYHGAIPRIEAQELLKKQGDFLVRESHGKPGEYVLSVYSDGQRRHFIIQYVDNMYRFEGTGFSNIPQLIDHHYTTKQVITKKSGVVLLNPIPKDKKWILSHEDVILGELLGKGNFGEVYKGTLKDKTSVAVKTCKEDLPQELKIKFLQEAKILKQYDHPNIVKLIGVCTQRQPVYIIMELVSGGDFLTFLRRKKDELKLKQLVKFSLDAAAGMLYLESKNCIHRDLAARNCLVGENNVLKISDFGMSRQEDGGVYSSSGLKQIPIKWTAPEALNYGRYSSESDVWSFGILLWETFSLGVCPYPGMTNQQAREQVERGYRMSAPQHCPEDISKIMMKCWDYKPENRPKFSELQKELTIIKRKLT
Chain of Serine/threonine-protein kinase Chk2 (O96017 whole entry): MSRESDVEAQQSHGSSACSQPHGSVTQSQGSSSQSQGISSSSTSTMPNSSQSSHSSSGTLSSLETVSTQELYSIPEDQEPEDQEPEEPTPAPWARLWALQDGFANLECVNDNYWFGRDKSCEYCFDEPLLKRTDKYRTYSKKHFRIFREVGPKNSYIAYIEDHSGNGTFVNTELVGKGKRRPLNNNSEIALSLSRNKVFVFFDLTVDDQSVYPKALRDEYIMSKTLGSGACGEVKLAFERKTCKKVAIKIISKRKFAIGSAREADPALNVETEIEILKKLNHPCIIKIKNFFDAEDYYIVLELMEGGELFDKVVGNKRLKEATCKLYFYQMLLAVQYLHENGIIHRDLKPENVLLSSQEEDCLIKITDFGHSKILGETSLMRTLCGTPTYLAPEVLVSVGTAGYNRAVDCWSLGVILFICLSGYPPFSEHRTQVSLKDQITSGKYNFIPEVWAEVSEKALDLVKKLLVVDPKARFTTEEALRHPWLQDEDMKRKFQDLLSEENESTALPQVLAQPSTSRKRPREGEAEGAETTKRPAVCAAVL
Chain of Focal adhesion kinase 1 (Q05397 2-1052 limits assumed): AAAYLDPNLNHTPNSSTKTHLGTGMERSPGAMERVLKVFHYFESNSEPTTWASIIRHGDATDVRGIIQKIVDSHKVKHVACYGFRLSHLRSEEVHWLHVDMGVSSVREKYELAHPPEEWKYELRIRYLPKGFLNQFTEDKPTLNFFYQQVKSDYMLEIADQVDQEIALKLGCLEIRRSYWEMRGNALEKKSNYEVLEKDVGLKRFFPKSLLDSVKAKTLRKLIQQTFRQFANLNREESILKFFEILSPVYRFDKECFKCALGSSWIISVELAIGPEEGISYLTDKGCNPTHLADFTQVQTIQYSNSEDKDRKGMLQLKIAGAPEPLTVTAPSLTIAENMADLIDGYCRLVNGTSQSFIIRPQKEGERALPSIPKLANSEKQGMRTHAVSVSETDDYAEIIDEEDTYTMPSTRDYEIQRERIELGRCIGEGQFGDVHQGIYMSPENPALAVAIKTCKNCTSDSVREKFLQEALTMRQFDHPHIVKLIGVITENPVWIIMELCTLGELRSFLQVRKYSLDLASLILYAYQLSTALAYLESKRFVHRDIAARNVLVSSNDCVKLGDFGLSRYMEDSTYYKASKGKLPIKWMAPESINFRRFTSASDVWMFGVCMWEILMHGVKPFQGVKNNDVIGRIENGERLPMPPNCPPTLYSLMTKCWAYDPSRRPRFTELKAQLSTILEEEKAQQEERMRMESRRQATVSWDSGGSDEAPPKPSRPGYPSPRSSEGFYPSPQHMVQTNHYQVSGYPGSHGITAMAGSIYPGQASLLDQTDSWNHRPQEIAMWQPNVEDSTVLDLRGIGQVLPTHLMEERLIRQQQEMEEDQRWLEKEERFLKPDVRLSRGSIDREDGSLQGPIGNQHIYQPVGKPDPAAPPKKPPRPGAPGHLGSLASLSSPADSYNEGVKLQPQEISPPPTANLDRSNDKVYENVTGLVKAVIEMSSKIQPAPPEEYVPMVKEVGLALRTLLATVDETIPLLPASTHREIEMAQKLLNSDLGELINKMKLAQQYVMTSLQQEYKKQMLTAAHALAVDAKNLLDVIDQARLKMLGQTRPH
Chain of Mitogen-activated protein kinase kinase kinase kinase 2 (Q12851 whole entry): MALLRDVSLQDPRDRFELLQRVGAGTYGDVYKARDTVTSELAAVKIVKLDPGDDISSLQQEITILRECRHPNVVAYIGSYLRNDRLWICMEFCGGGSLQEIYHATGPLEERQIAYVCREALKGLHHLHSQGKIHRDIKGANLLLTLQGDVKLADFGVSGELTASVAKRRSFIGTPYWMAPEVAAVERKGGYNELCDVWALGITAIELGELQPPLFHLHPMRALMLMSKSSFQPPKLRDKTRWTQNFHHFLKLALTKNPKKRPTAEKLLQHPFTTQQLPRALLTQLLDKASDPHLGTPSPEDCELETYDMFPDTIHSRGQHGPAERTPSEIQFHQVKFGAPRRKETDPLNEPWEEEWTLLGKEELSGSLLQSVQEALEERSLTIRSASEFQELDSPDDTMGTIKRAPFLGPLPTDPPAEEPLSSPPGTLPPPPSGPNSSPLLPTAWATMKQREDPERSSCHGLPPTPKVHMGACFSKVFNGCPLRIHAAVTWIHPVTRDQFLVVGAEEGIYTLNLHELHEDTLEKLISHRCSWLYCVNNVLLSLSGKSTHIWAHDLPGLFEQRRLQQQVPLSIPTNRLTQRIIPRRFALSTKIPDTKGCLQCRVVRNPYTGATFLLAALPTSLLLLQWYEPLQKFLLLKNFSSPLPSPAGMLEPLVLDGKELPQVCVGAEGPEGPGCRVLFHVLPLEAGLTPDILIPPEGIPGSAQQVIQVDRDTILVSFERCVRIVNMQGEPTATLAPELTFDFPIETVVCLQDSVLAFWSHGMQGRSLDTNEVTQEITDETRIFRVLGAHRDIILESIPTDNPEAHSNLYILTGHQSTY
Chain of Mitogen-activated protein kinase 8 (P45983 whole entry): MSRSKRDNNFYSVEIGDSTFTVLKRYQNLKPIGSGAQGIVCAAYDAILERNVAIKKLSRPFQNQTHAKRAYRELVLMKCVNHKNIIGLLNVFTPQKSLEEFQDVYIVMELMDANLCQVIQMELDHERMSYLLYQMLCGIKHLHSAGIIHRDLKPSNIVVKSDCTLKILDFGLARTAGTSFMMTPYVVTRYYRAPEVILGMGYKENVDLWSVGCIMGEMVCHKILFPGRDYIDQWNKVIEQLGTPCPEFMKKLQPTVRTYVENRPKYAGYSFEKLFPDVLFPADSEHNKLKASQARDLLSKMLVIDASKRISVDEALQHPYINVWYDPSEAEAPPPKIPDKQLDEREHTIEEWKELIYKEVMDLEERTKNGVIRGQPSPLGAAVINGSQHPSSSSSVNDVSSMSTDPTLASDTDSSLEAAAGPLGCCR
Chain of Ribosomal protein S6 kinase alpha-1 (Q15418 whole entry): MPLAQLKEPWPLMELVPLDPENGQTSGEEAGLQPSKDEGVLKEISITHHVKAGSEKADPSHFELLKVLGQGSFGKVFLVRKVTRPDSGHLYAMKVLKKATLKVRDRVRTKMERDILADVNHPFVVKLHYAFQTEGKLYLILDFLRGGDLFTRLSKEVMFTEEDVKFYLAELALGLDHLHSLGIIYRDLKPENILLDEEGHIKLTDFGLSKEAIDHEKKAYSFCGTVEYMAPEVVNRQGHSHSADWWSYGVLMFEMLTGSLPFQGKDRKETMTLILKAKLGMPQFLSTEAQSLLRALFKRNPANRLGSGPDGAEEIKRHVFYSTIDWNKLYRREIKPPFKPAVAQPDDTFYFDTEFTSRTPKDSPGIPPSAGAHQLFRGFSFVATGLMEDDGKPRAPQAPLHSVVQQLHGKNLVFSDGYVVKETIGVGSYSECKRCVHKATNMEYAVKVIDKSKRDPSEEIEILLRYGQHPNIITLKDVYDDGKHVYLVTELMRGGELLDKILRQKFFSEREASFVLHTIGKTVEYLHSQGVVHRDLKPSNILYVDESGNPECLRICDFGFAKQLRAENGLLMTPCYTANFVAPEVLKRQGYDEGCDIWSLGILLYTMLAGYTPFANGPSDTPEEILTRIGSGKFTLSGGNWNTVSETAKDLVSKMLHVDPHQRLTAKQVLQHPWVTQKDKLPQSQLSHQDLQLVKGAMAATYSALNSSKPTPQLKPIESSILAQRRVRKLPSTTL

Work on `COc1c(Nc2ncc(Cl)c(N[C@H]3[C@@H](C(N)=O)[C@@H]4C=C[C@H]3C4)n2)ccc2c1CC[C@@H](N1CCOCC1)CC2` yielded an AUC(0-t) at 12 h [1] of 24100 ng·h/mL, a clearance [2] of 29 mL/min/kg and an AUC [3] of 584 ng·h/mL. The half-life [4] was 72 min, the clearance [5] was 17 mL/min/kg and the concentration at 6 h [6] was 2870 ng/g. For the same molecule, the Cmax [7] was 599 ng/mL, the half-life [8] was 138 min and the IC50 [9] was 112 nM. The inhibition [10] was > 90%, the inhibition [11] was > 90% and the AUC [12] was 615 ng·h/mL. The half-life [13] was 198 min, the Tmax [14] was 15 min and the inhibition in vivo at 30 mg/kg (Mus musculus) was > 90%. The concentration at 12 h [15] was 1460 ng/g, the Activity (KARPAS-299) was “Dose-dependent effect” and the bioavailability [16] was 50%. For the same molecule, the clearance [17] was 28 mL/min/kg, the inhibition (Focal adhesion kinase 1) was > 90% and the bioavailability [18] was 16%. For the same molecule, the IC50 [19] was 7 nM, the inhibition [20] was > 90% and the IC50 [21] was 73 nM. The IC50 [22] was 60 nM, the IC50 [23] was 85 nM and the Tmax [24] was 48 min. For the same molecule, the Cmax [25] was 2750 ng/mL, the AUC [26] was 2990 ng·h/mL and the half-life [27] was 372 min. The IC50 [28] was 13 nM and the AUC [29] was 3020 ng·h/mL.
